Data published in article PMC6366850 (Chembiochem : a European journal of chemical biology, 2018).
Read-outs that look alike come from different tables or passages of the source. Values belong to the compound of their own block, whether it stands above or below them.

Key:
[1] = target: T1, Human Neutrophil Elastase (Homo sapiens, UniProt P08246); test: Human neutrophil elastase inhibition assay; type: biochemical; details: for fold less potent than 1, HNE: ratio of IC50 values
T1 sequence (P08246 30-267): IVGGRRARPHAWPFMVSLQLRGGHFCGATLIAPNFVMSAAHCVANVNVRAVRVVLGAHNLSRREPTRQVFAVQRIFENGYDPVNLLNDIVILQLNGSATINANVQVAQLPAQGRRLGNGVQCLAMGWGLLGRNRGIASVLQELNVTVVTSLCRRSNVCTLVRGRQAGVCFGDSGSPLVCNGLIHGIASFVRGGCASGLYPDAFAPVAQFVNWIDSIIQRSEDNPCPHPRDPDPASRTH

[2] = target: Porcine Pancreatic Elastase (Sus scrofa, UniProt P00772); test: Porcine pancreatic elastase inhibition assay; type: biochemical
Chain of Porcine Pancreatic Elastase (P00772 27-266): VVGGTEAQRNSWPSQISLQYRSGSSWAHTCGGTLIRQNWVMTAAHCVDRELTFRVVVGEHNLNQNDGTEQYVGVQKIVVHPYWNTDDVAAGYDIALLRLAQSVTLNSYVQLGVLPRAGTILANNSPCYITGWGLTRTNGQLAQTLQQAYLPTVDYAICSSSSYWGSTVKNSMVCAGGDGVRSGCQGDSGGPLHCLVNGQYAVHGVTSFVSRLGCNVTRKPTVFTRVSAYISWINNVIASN

[3] = target: T2, Human neutrophil elastase (HNE) (Homo sapiens, UniProt P08246); test: In vitro cleavage of CD40-IgG chimera; type: biochemical; details: qualitative gel assessment; for complete inhibition of CD40ch cleavage up to (concentration): tested 0.001–100 μM, 2 h pre-incubation with HNE
T2 sequence (P08246 30-267): T1 sequence (P08246 30-267)
In short: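 Human neutrophil elastase (100 μg/mL stock in 0.1 M Tris-NaCl, pH 7.5) was pre-incubated 2 h at 4 °C with test compound (0.001–100 μM) or DMSO. CD40-IgG chimera (human CD40 residues 21–193 fused to human IgG1 fragment) was then added at an elastase:CD40 molar ratio of 1:10 and incubated 1.5 h at 37 °C. Reactions were stopped by freezing and fragments run on reducing SDS-PAGE (2% mercaptoethanol). Gels were silver-stained and bands judged qualitatively; controls were elastase only and CD40 only.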

[4] = system: CD40 cleavage by HNE in MDA-MB-231 cells; test: Cleavage of CD40 by HNE in MDA-MB-231 cells, Western blot; type: cell-based, human; details: 100 nM HNE, 24 h
In short: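 MDA-MB-231 cells seeded at 150,000/well; after 24 h, medium was replaced with medium containing 100 nM recombinant human neutrophil elastase plus test compound in DMSO or solvent. Lysates were taken after 24 h incubation and protein measured by BCA. 17 μg protein was run on SDS-PAGE, blotted to PVDF and probed with anti-CD40 antibody detecting the N-terminal fragment, with chemiluminescent detection.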

[5] = system: MDA-MB-231 cells; test: Transwell migration assay; type: cell-based, human; details: 48 h; for effect on migration of MDA-MB-231 cells: 100 nM HNE
In short: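 Transwell inserts with 8 μm pore PET membranes. 5000 MDA-MB-231 cells in DMEM/10% FBS were seeded in the insert with test compound in DMSO or solvent, with or without 100 nM recombinant HNE; the lower chamber held complete medium with the same additions. Plates were incubated 48 h at 37 °C, 5% CO₂, and non-migrated cells were swabbed off. Migrated cells were crystal violet-stained and counted microscopically, in triplicate. Comparisons to solvent control used a two-tailed unpaired t test.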

[6] = target: T3, Bovine Pancreatic Chymotrypsin (Bos taurus, UniProt P00766); test: Chymotrypsin inhibition assay; type: biochemical
In short: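 Bovine pancreatic α-chymotrypsin in 50 mM Tris-HCl, 100 mM NaCl, 1 mM CaCl₂, pH 7.8. Test compound in DMSO (top 100 μM final, half-log dilutions) was pre-incubated with enzyme for 30 min at room temperature. Substrate was N-succinyl-Gly-Gly-Phe-p-nitroanilide (1.5 mM solution). A405 was read every 30 s for 30 min, with a PMSF positive control. Percent activity came from initial slopes relative to solvent control.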

[7] = system: MDA-MB-231 cells; test: Cell viability assay; type: cell-based, human; details: 48 h, MTT
In short: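 MDA-MB-231 cells seeded at 12,000 cells/well and grown 24 h, then exposed to test compound, HNE or DMSO solvent control. After 48 h, viability was read by MTT per the kit instructions.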

[8] = system: ICAM-1 gene expression in MDA-MB-231 cells; test: ICAM-1 gene expression by RT-qPCR; type: cell-based, human; details: 12 h
In short: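 MDA-MB-231 cells seeded at 500,000/well, grown 24 h, then serum-starved 24 h in DMEM. Medium was replaced with serum-free DMEM containing test compound or solvent, with 100 nM HNE where applied, for 12 h. RNA was isolated, reverse-transcribed with oligo(dT), and ICAM-1 transcripts were quantified by TaqMan qPCR.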

[9] = system: sICAM-1 (ICAM-1 shedding) in MDA-MB-231 cells; test: sICAM-1 levels by ICAM-1 AlphaLisa; type: cell-based, human; details: 12 h; for reduction in the levels of sICAM-1: co-treatment with 100 nM HNE
In short: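 MDA-MB-231 cells were grown overnight, starved 24 h, then placed in serum-free DMEM containing test compound or solvent, with 100 nM HNE where applied. After 12 h, culture medium was collected and soluble ICAM-1 quantified by AlphaLisa.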

[10] = system: MDA-MB-231 cells; test: HNE-induced morphological changes; type: cell-based, human
[11] = target: purified 20S human proteasome (Homo sapiens, UniProt P28074); test: Proteasome activity assay; type: biochemical; details: 50 μM, compared to positive control epoxomicin
In short: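 Purified human 20S proteasome (0.1 μg/well final) was pre-incubated 10 min at room temperature with test compound (50 μM final). Suc-LLVY-AMC substrate (75 μM final) was then added to measure chymotrypsin-like activity, using a commercial kit per the manufacturer's protocol.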

[12] = target: T3, Bovine Pancreatic Chymotrypsin; details: read-out: reported IC50 against bovine chymotrypsin; cited from earlier work
[13] = read-out: IC50 Human Neutrophil Elastase, mean ± SD, n=3, 15 min pre-incubation

IC50 [1, 13]: 290 ± 40 nM
Compound: CCCC(=O)N[C@@H](C)C(=O)N[C@H](C(=O)N[C@@H]1C(=O)N[C@@H](CC(C)C)C(=O)N[C@H]2CC[C@@H](O)N(C2=O)[C@@H](Cc2ccccc2)C(=O)N(C)[C@@H](Cc2ccc(O)cc2)C(=O)N[C@@H](C(C)C)C(=O)O[C@@H]1C)[C@H](C)O [Loggerpeptin A (1), loggerpeptin A]

IC50 [2]: 3550 ± 140 nM
Compound: CC(C)(C)C(=O)Oc1ccc(S(=O)(=O)Nc2ccccc2C(=O)NCC(=O)O)cc1 [Sivelestat, reference compound]

Compound: C/C=C(\NC(=O)[C@H](C)NC(=O)CCC)C(=O)N[C@@H]1C(=O)N[C@@H](CC(C)C)C(=O)N[C@H]2CC[C@@H](O)N(C2=O)[C@@H](Cc2ccccc2)C(=O)N(C)[C@@H](Cc2ccc(O)cc2)C(=O)N[C@@H](C(C)C)C(=O)O[C@@H]1C [Loggerpeptin C (3), loggerpeptin C]
fold less potent than 1 and 2, porcine pancreatic elastase ([2]; ratio of IC50 values): 2 fold | fold less potent than 1, HNE [1]: 2 fold | IC50 [1, 13]: 620 ± 380 nM | complete inhibition of CD40ch cleavage up to (concentration) [3]: 10 µM | inhibition of HNE processing of CD40 in cells ([4]; 10 μM): lacked significant activity | inhibition of HNE processing of CD40 in cells ([4]; 50 μM): marginal activity | effect on migration of MDA-MB-231 cells ([5]; different concentrations): no effect on migration

Compound: C/C=C1\NC(=O)[C@@H](NC(=O)[C@@H](NC(=O)[C@H](C)NC(=O)CCC)[C@@H](C)O)[C@@H](C)OC(=O)[C@H](C(C)C)NC(=O)[C@H](Cc2ccc(O)cc2)N(C)C(=O)[C@H](Cc2ccccc2)N2C(=O)[C@H](CC[C@H]2O)NC1=O [Molassamide (4), molassamide]
IC50 [6]: 240 ± 10 nM | IC50 [2]: 50 ± 10 nM | IC50 [1]: 110 ± 10 nM | fold more potent than 3 in inhibiting CD40ch cleavage [3]: 10 fold | complete inhibition of CD40ch cleavage up to (concentration) [3]: 1 µM | inhibition of HNE processing of CD40 in cells ([4]; 50 μM): virtually complete inhibition | effect on viability of MDA-MB-231 cells [7]: no reduction in cell viability | elastase-induced ICAM-1 expression levels ([8]; 100 nM HNE): dose-dependent decrease | ICAM-1 expression levels in the absence of HNE ([8]; without HNE): no significant change | reduction in the levels of sICAM-1 ([9]; 10 μM): 35% | reduction in the levels of sICAM-1 ([9]; 50 μM): 65% | effect on the levels of sICAM-1 in the absence of HNE ([9]; without HNE): no effects | HNE-induced cell rounding prevented up to (concentration) ([10]; co-treatment with 100 nM HNE, 3 h): 10 µM | morphological changes upon treatment with compound only ([10]; without HNE, up to 50 μM): no morphological changes | effect on migration of MDA-MB-231 cells ([5]; 10 μM): inhibited the migration | effect on migration of MDA-MB-231 cells in the absence of HNE ([5]; without HNE): did not exhibit any migration inhibitory activity | inhibition of chymotrypsin-like activity of proteasomes [11]: did not inhibit

Compound: CC(=O)N1CCC[C@H]1C(=O)N[C@H](C(=O)N[C@@H]1C(=O)N[C@@H](CC(C)C)C(=O)N[C@H]2CC[C@@H](O)N(C2=O)[C@@H](Cc2ccccc2)C(=O)N(C)[C@@H](Cc2ccc(O)cc2)C(=O)N[C@@H](C(C)C)C(=O)O[C@@H]1C)[C@@H](C)O [kempopeptin A]
IC50 [12]: 300 nM

Compound: CCCC(=O)N[C@@H](C)C(=O)N[C@@H](C(=O)N[C@@H]1C(=O)N[C@@H](CC(C)C)C(=O)N[C@H]2CC[C@@H](O)N(C2=O)[C@@H](Cc2ccccc2)C(=O)N(C)[C@@H](Cc2ccc(O)cc2)C(=O)N[C@@H](C(C)C)C(=O)O[C@H]1C)[C@@H](C)OC(=O)[C@H](C)NC(=O)CCC [Loggerpeptin B (2), loggerpeptin B]
fold less potent than 1, HNE [1]: 3 fold | IC50 [1, 13]: 890 ± 90 nM
